Test results reported in ChEMBL document CHEMBL1122885, “Imidazo[1,5-a]pyridines: a new class of thromboxane A2 synthetase inhibitors” (J Med Chem, 1985).

Assays:
Thromboxane-A synthase [1] = target: T1, Thromboxane-A synthase (Homo sapiens, UniProt P24557); assay: In vitro inhibition of thromboxane A2 synthetase from human platelets.
T1 sequence (P24557 whole entry): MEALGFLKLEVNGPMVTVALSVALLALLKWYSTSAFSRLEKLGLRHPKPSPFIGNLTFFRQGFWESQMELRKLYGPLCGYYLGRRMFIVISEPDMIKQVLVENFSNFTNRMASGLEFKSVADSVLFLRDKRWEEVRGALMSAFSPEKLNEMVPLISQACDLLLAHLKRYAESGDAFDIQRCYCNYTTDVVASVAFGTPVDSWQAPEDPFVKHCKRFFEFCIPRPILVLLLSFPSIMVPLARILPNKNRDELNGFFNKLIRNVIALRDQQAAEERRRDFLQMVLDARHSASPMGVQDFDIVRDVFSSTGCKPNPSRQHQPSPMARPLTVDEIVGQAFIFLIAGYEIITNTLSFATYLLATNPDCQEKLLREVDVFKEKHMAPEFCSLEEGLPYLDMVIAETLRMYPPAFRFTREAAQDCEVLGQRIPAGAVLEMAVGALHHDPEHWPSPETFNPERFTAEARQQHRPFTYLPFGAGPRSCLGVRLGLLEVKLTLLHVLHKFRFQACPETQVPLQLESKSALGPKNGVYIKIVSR
In short: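 Human platelet microsomal Tx synthetase, mixed with solubilized partially purified sheep seminal vesicle PGH2 synthetase to make endoperoxide in situ from [1-14C]arachidonic acid (2 nmol). Buffer 0.1 M Tris-HCl pH 7.5 with tryptophan 5 mM and hemoglobin 0.2 μM; 30 min, 37 °C. PGE2 reduced; TLC, scintillation counting. IC50 read graphically as 50% fall in TxB2/PGF2(α+β) count ratio; mean of ≥2 experiments.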

[2] = Partition coefficient (logP); assay type: physicochemical; conditions: octanol/water
[3] = target: Cyclooxygenase (Ovis aries); assay: In vitro inhibitory activity against Prostaglandin G/H synthase
[4] = target: Prostacyclin synthase (Bos taurus); assay: In vitro inhibitory activity against prostacyclin synthetase
Thromboxane-A synthase [5] = target: T1, Thromboxane-A synthase; assay: In vitro inhibitory activity against thromboxane A2 synthetase with lysed human platelets as the enzyme source.
In short: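 Crude microsomal Tx synthetase from human platelets plus partially purified sheep seminal vesicle PGH2 synthetase forming endoperoxide in situ from [1-14C]arachidonic acid (4 μM); 0.1 M Tris-HCl pH 7.5, 5 mM tryptophan, 0.2 μM hemoglobin; 30 min, 37 °C. PGE2 reduced to PGF2(α+β); products separated by TLC and counted by scintillation. IC50 read graphically at 50% of control TxB2/PGF2(α+β) count ratio; mean of ≥2 experiments.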

Compound	IC50 (Thromboxane-A synthase [1])	further results
O=C(O)CCCCc1ccc2cncn2c1	3300 nM	
Cc1ncc2cccc(CCCCCC(=O)O)n12	25000 nM	
NC(=O)CCCCCc1cccc2cncn12	77 nM	
C/C(=C\CCCCCc1cccc2cncn12)C(=O)O	19 nM	
CNC(=O)CCCCCc1cccc2cncn12	270 nM	
CCCCCCCc1cccc2cncn12	3300 nM	
O=C(O)CCCCc1ccn2cncc2c1	4700 nM	
CCOC(=O)CCCCCc1cccc2cncn12	330 nM	
O=C(O)CCCCc1cccn2cncc12	390 nM	
O=C(O)CCCCCCCc1cccc2cncn12	21 nM	logP [2]: 2.01
OCCCCCCc1cccc2cncn12	280 nM	
CN(C)C(=O)CCCCCc1cccc2cncn12	550 nM	
c1cc(CCCCc2nnn[nH]2)n2cncc2c1	11 nM	
c1cc(CCCCCc2nnn[nH]2)n2cncc2c1	19 nM	
N#CCCCCCc1cccc2cncn12	630 nM	
O=C(O)CCCCCc1cccc2cncn12 [PIRMAGREL]		IC50 [3]: 10000 nM; IC50 [4]: 100000 nM; IC50 (Thromboxane-A synthase [5]): 3.2 nM; logP [2]: 1.1

Second part, led by results:

IC50 (Thromboxane-A synthase [1])	Compound	further results
4.8 nM	O=C(O)/C=C/CCCc1cccc2cncn12	
40 nM	O=C(O)/C=C/CCCCCc1cccc2cncn12	
41 nM	O=C(O)CCCCc1cccc2cncn12	logP [2]: 0.7
20 nM	O=C(CCCCCc1cccc2cncn12)NO	
5.2 nM	O=C(O)CCCCCCc1cccc2cncn12	logP [2]: 1.54
28 nM	O=C(O)/C=C/C=C/c1cccc2cncn12	
